Laboratory results reported in ChEMBL document CHEMBL1125140, “Synthesis and in vivo antitumor activity of 2-amino-9H-purine-6-sulfenamide, -sulfinamide, and -sulfonamide and related purine ribonucleosides” (1990).

Legend:
Assay type in all cases: functional, Mus musculus
[1] = tested on: L1210; assay: Percentage of L1210 cells killed was determined in L1210 Inoculated mice at a dose of 22 mg/kg after a single treatment
Method in brief: (§1)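 BDF1 female mice (~18 g) inoculated ip on day 0 with 1 × 10⁶ L1210 leukemia cells. Single ip bolus 24 h later, prepared just before use and given in 0.01 mL/g body weight (mg/kg dose = 10 × solubility in mg/mL; water, or Me₂SO if insoluble). Six mice per group. Percent of viable leukemia cells killed estimated from inoculum size versus life span data.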

[2] = tested on: L1210; assay: Post inoculation lifespan was determined in L1210 Inoculated mice at a dose of 22 mg/Kg after a single treatment
Method in brief: (§2)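 BDF1 female mice (~18 g) received 1 × 10⁶ L1210 cells ip on day 0, then one ip bolus at 24 h in 0.01 mL/g (dose = 10 × solubility in mg/mL; water, or Me₂SO if insoluble). Controls got 0.9% NaCl. Six mice per treatment group. %T/C = mean life span of treated / mean life span of controls × 100. Deaths assigned to leukemia or toxicity from timing and necropsy.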

[3] = tested on: L1210; assay: Percentage of L1210 cells killed was determined in L1210 Inoculated mice at a dose of 173 mg/kg after a single treatment; method in brief: as §1
[4] = tested on: L1210; assay: Post inoculation lifespan was determined in L1210 Inoculated mice at a dose of 173 mg/Kg after a single treatment; method in brief: as §2
[5] = tested on: L1210; assay: Percentage of L1210 cells killed was determined in L1210 Inoculated mice at a dose of 104 mg/kg after a single treatment; method in brief: as §1
[6] = tested on: L1210; assay: Post inoculation lifespan was determined in L1210 Inoculated mice at a dose of 104 mg/Kg; method in brief: as §2
[7] = tested on: L1210; assay: Percentage of L1210 cells killed was determined in L1210 Inoculated mice at a dose of 37 mg/kg after a single treatment; method in brief: as §1
[8] = tested on: L1210; assay: Post inoculation lifespan was determined in L1210 Inoculated mice at a dose of 37 mg/Kg after a single treatment; method in brief: as §2
[9] = tested on: L1210; assay: Percentage of L1210 cells killed was determined in L1210 Inoculated mice at a dose of 62 mg/kg after a single treatment; method in brief: as §1
[10] = tested on: L1210; assay: Post inoculation lifespan was determined in L1210 Inoculated mice at a dose of 62 mg/Kg; method in brief: as §2
[11] = tested on: L1210; assay: Percentage of L1210 cells killed was determined in L1210 Inoculated mice at a dose of 480 mg/kg after a single treatment; method in brief: as §1
[12] = tested on: L1210; assay: Post inoculation lifespan was determined in L1210 Inoculated mice at a dose of 480 mg/Kg after a single treatment; method in brief: as §2
[13] = tested on: L1210; assay: Percentage of L1210 cells killed was determined in L1210 Inoculated mice at a dose of 13 mg/kg after a single treatment; method in brief: as §1
[14] = tested on: L1210; assay: Post inoculation lifespan was determined in L1210 Inoculated mice at a dose of 13 mg/Kg after a single treatment; method in brief: as §2
[15] = tested on: L1210; assay: Post inoculation lifespan was determined in L1210 Inoculated mice at a dose of 62 mg/Kg after a single treatment; method in brief: as §2
[16] = tested on: L1210; assay: Post inoculation lifespan was determined in L1210 Inoculated mice at a dose of 104 mg/Kg after a single treatment; method in brief: as §2
[17] = tested on: L1210; assay: Percentage of L1210 cells killed was determined in L1210 Inoculated mice at a dose of 8.1 mg/kg after a single treatment; method in brief: as §1
[18] = tested on: L1210; assay: Post inoculation lifespan was determined in L1210 Inoculated mice at a dose of 8.1 mg/Kg after a single treatment; method in brief: as §2

Q: Which Activity [1] does the source give for `CC(=O)OC[C@H]1O[C@@H](n2cnc3c([S+](N)[O-])nc(N)nc32)[C@H](OC(C)=O)[C@@H]1OC(C)=O` (stereo partly specified) here?
A: 0%

Q: And the T/C [2]?
A: 99%

Q: Which results are given for `NS(=O)(=O)c1ncnc2c1ncn2[C@@H]1O[C@H](CO)[C@@H](O)[C@H]1O`?
A: Activity [3]: 98.36%; T/C [4]: 147%

Q: How did the Activity [5] turn out when `NS(=O)(=O)c1[nH]cnc2ncnc1-2` was run?
A: 95.48%

Q: And the T/C [6]?
A: 134%

Q: For `Nc1nc(S(N)(=O)=O)c2[nH]cnc2n1`, which Activity [1] is on record?
A: 20.78%

Q: What about the T/C [2] of the same compound?
A: 103%

Q: `Nc1nc([S+](N)[O-])c2[nH]cnc2n1` (stereo unspecified) was tested. Which Activity [1] did it give?
A: 67.94%

Q: What about the T/C [2] of the same compound?
A: 113%

Q: `NSc1[nH]c(N)nc2ncnc1-2` was tested. Which Activity [7] did it give?
A: 99.04%

Q: What about the T/C [8] of the same compound?
A: 159%

Q: For `O=S(=O)(F)c1[nH]cnc2ncnc1-2`, which Activity [9] is on record?
A: 73.54%

Q: And the T/C [10]?
A: 115%

Q: For `NSc1ncnc2c1ncn2C1O[C@H](CO)[C@@H](O)[C@H]1O` (stereo partly specified), which Activity [11] is on record?
A: 97.82%

Q: And the T/C [12]?
A: 149%

Q: Which results are given for `C[C@H]1OC(n2cnc3c(SN)nc(N)nc32)[C@H](O)[C@@H]1O` (stereo partly specified)?
A: Activity [13]: 95.9%; T/C [14]: 136%

Q: For `Nc1nc(S(N)(=O)=O)c2ncn(C3O[C@H](CO)[C@@H](O)[C@H]3O)c2n1` (stereo partly specified), which Activity [9] is on record?
A: 92.4%

Q: And the T/C [15]?
A: 128%

Q: What does the source list for `NSc1nc(N)nc2c1ncn2C1O[C@H](CO)[C@@H](O)[C@H]1O` (stereo partly specified)?
A: Activity [1]: 99.84%; T/C [2]: 170%

Q: How did the Activity [11] turn out when `C[C@H]1OC(n2cnc3c(S(N)(=O)=O)nc(N)nc32)[C@H](O)[C@@H]1O` (stereo partly specified) was run?
A: 94.38%

Q: And the T/C [12]?
A: 130%

Q: How did the Activity [7] turn out when `C[C@H]1OC(n2cnc3c(S)nc(N)nc32)[C@H](O)[C@@H]1O` (stereo partly specified) was run?
A: 99.82%

Q: What about the T/C [8] of the same compound?
A: 169%

Q: `Nc1nc([S+](N)[O-])c2ncn(C3O[C@H](CO)[C@@H](O)[C@H]3O)c2n1` (stereo partly specified) was tested. Which Activity [3] did it give?
A: 99.8%

Q: What about the T/C [4] of the same compound?
A: 167%

Q: For `N[S+]([O-])c1ncnc2c1ncn2C1O[C@H](CO)[C@@H](O)[C@H]1O` (stereo partly specified), which Activity [9] is on record?
A: 70.87%

Q: What about the T/C [15] of the same compound?
A: 114%

Q: With `C[C@H]1OC(n2cnc3c([S+](N)[O-])nc(N)nc32)[C@H](O)[C@@H]1O` (stereo partly specified) as the compound, how does the Activity [5] read?
A: 99.87%

Q: And the T/C [16]?
A: 172%

Q: What does the source list for `Nc1nc(=S)c2ncn([C@@H]3O[C@H](CO)[C@@H](O)[C@H]3O)c2[nH]1` [THIOGUANOSINE]?
A: Activity [17]: 98.41%; T/C [18]: 147%

Q: `OC[C@H]1O[C@@H](n2cnc3c(S)ncnc32)[C@H](O)[C@@H]1O` [THIOINOSINE] was tested. Which Activity [3] did it give?
A: 98.36%

Q: And the T/C [4]?
A: 150%
